Assay outcomes (PubChem BioAssay)
Compounds with a hit are over-represented: about 2.6% of the library has one in this group of screens.
NR1D1 modulator – Rev-erb alpha (human) modulation. 0.79% of 370,000 active. Rev-erbα–FITC-DNA binding, fluorescence polarization, 90 min. P20393. activity, % at 10 µM;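 active = activity above about 14%, limit read from the data; passing the limit was not always enough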;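 note: 0% = DMSO wells with 35 nM protein and 100% = DMSO wells with 750 nM protein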
Target sequence (P20393 whole entry, looked up): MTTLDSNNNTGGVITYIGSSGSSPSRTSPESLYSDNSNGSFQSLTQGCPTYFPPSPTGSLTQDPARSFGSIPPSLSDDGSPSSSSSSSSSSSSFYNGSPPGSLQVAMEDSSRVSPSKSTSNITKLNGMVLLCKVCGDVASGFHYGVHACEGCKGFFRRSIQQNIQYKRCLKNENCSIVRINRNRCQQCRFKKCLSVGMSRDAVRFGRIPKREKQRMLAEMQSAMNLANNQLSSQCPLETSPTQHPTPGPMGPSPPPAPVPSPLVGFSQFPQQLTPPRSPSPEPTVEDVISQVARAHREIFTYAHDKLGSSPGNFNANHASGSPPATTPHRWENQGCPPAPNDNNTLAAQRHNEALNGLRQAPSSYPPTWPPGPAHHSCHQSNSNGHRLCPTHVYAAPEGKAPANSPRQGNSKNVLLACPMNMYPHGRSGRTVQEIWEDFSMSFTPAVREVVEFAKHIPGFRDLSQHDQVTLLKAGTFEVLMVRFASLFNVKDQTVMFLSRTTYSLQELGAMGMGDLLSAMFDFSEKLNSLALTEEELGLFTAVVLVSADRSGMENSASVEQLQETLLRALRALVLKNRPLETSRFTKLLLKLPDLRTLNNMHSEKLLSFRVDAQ
NR2E3 ag-1 – activates human NR2E3 receptor. 0.35% of 360,000 active. CHO-S Gal4-NCOR/VP16-NR2E3 two-hybrid, luciferase. Q9Y5X4. inhibition of corepressor binding, % at 3.98 µM;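 active = inhibition above the mean of all tested compounds plus 3 SD, cut at about 70% in these data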;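 note: 0% = DMSO with NR2E3 transfected cells and 100% = cells lacking NR2E3 construct; higher means lower luciferase signal from less NR2E3 corepressor binding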
rCAG binder – binds r(CAG) RNA repeats. r(CAG) RNA repeat, TO-PRO-1 dye displacement fluorescence. inhibition, % at 3 µM. 1.3% of 370,000 active;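 active = inhibition above the plate cutoff, the mean of all test compounds on that plate plus 3 SD, cut at about 35% in these data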;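 note: 0% = DMSO alone and 100% = 100 µM mitoxantrone as full dye displacement; higher means more dye released from RNA so lower well fluorescence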
PG9 Ab binder – binds the HIV-1 gp120 antibody PG9. TR-FRET gp120-PG9 antibody binding. inhibition, % at 6.7 µM. 0.43% of 360,000 active; in the data active = inhibition above about 8.5%
NR2E3 ag-2 – agonists of human nuclear receptor NR2E3; Q9Y5X4; GST-NR2E3/biotin-RetCOR TR-FRET, 1536-well; inhibition of corepressor binding, % at 4.78 µM; 0.12% of 320,000 active; AID 2300;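 active = percent inhibition above the cutoff of mean plus 3 SD of all tested compounds, set per screening campaign, cut at about 20% in these data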;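 note: 0% = DMSO wells and 100% = biotin wells as full block of FRET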
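System: GST-NR2E3 and biotin-RetCOR proteins; probe or stimulus: 7 nM biotin-RetCOR; doses: compound at 4.8 µM, single dose; schedule: Compound–protein incubation for 5 h at 4 °C; detection: time-resolved FRET; read-out: percent inhibition; controls: biotin wells as high control, 0.6% DMSO wells as low control; format: 1536-well plates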
NR1D1 mod conf – Rev-erb alpha (human) modulation, hit confirmation; shares compounds with NR1D1 modulator; Rev-erb alpha FITC-DNA binding, fluorescence polarization, 90 min; activation, % at 25 µM; 61% of 3,000 active;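 active = activation at or above a set limit, or at least 3 SD above the negative control mean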;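 note: 0% = 35 nM protein with DMSO and 100% = 750 nM protein high control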
RORg counter – counter-screen for Rev-erb alpha modulators: RORgamma DNA binding. shares compounds with NR1D1 modulator. purified RORgamma protein-FITC-DNA binding, fluorescence polarization. IC50, µM. 8% of 910 active. AID 1259320;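 active = Compounds whose fitted half-maximal concentration for disrupting protein-DNA binding is below 10 micromolar; the record names Rev-erb in its text, so the target is in doubt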
Numbers without * were called inactive; i = inactive; . = not tested or not shown.

SMILES	NR1D1 modulator	NR2E3 ag-1	rCAG binder	PG9 Ab binder	NR2E3 ag-2	NR1D1 mod conf	others
O=S(=O)(c1ccc(C(F)(F)F)cc1)N1CCCc2nc(-c3ccc(F)cc3)ccc21	2.4	.	4.6	-0.7	.	.
COc1ccc(/C(O)=C2/C(=O)C(=O)N(Cc3cccnc3)C2c2ccccn2)cc1 (stereo not given)	0.7	-17.8	-0.5	2.6	-3.0	.
CC(C)C(=O)Nc1cccc(-c2nc3ccccc3o2)c1	21.3*	-108.2	-1.5	-0.2	0.5	19.0*
COc1ccc(NC(=O)COC(=O)c2cc3c(s2)CCC3)cc1	.	15.4	.	.	2.9	.
Cc1ccccc1-c1ccc2c(c1)[C@@H]1C[C@H](N(C)C(=O)Nc3ccccc3)[C@H]([C@H](C)O)CN1CC2	-1.9	.	6.9	1.4	.	.
COc1ccc(-c2oc3ccccc3c(=O)c2OC(=O)c2ccc(C)cc2)cc1	21.6*	7.2	3.2	0.0	-1.1	35.5*	RORg counter=>40
Cc1ccc(-c2nc(SCC(=O)Nc3cc(C)on3)c3c(=O)n(C)c(=O)n(C)c3n2)cc1	24.1*	9.2	0.2	0.8	0.6	17.5*
COC(=O)C1=C(C)N(C)C(=NCc2cccc(C(F)(F)F)c2)NC1c1ccc(Cl)cc1 (stereo not given)	7.2	.	7.7	-0.2	.	.
COc1cc(-c2nn3c(COc4ccccc4)nnc3s2)cc(OC)c1OC	44.5*	-15.9	5.9	4.0	3.3	43.6*	RORg counter=i
CCCc1nc2sc(C(=O)OCC)c(N)c2c2c1COC(C)(C)C2	47.8*	5.5	-2.3	-1.2	0.5	25.4*
COc1cc(C(=O)Nc2cccc(-c3nc4cc(C)ccc4o3)c2)cc(OC)c1OC	61.1*	-14.4	0.2	0.6	-0.8	54.4*	RORg counter=>40
CCC(=O)Nc1sc(C(=O)Nc2ccccc2OC)c(C)c1C(=O)OC	42.2*	-1.0	1.1	0.5	2.5	17.5
CC(C)(C)c1ccc(-c2cn(C[C@H](Cc3ccccc3)n3c(=O)c4ccccc4n3Cc3ccccc3)nn2)cc1	4.6	.	8.4	.	.	.
c1ccc(Cn2nnc3c(N4CCOCC4)ncnc32)cc1	0.4	24.3	2.3	1.7	2.7	.
COc1ccc2c(c1)cc(C(=O)N[C@@H](Cc1ccccc1)C(=O)O)n2C	-3.2	2.4	5.7	-0.3	1.5	.
CCN1C(=O)CSC1=NC1C2CC3CC(C2)CC1C3 (stereo not given)	42.0*	-40.0	-7.0	-1.5	1.9	47.5*	RORg counter=>40
COc1ccc(-c2cc(-c3cccnc3)c(C#N)c(N)n2)cc1	39.8*	-29.1	-2.2	1.0	2.2	35.8*	RORg counter=>40
COc1ccc2[nH]cc(/C=C/c3cc[n+](C)cc3)c2c1	69.4*	22.0	-45.0	-22.9	-13.4	58.1*	RORg counter=>40
CCN(CC)C(=O)c1ccc(/C=C/c2c[nH]c3ccccc23)[n+](C)c1	45.2*	-15.6	-20.2	-11.7	-11.6	49.6*	RORg counter=>40
CCOC(=O)c1c(NC(=O)CN(CC)CC)sc2c1CCC2	33.4*	-4.6	-1.1	-2.3	0.6	-0.4
COC(=O)c1ccc(Cn2ccc3ccc(-c4ccc5ccn(C(=O)C6CCCCC6)c5c4)cc32)cc1	24.9*	.	18.6	.	.	33.6*	RORg counter=i
COc1cccc(-c2cc(=O)c3cc(NC(=O)c4ccccc4)ccc3[nH]2)c1	26.1*	0.0	1.7	-13.6	-6.4	10.0
Cc1cc(NC(=O)COC(=O)C2CC(=O)N(c3ccc(Cl)cc3)C2)no1 (stereo not given)	22.4*	-6.6	2.4	0.0	2.1	-7.9
CCCC(Oc1ccc(Br)cc1)c1nc2c3cc(OC)c(OC)cc3nc(=S)n2[nH]1 (stereo not given)	46.8*	9.2	3.8	-0.1	0.0	39.5*	RORg counter=i
CCC(NC(=O)CNC(=O)c1ccc2c(c1)OCO2)c1ccc(Br)cc1 (stereo not given)	-3.3	-10.1	-3.3	0.0	.	.
SMILES	NR1D1 modulator	NR2E3 ag-1	rCAG binder	PG9 Ab binder	NR2E3 ag-2	NR1D1 mod conf	others
COc1ccc(C2=NN(C(=O)CSc3nc(=O)n4cccc(C)c4n3)C(c3ccc(C)cc3)C2)cc1 (stereo not given)	39.3*	3.0	4.0	-0.3	-6.5	9.0
CCC(C(=O)N1CCOCC1)n1c2ccccc2c2nc(=O)cc(C)n21 (stereo not given)	7.1	8.0	-2.4	0.0	1.7	.
NS(=O)(=O)c1ccc(CCNC(=O)c2ccc3c(c2)N(Cc2ccccc2)CCS3)cc1	39.3*	-7.6	7.4	3.8	2.5	13.3
CC(=O)Nc1ccc(S(=O)(=O)Nc2nc3ccccc3nc2-n2ccc(=NC(=O)c3ccccc3)cc2)cc1	0.4	-33.1	3.1	-0.1	-3.0	.
CCOC(=O)c1c(NC(=O)C2CCCO2)sc(C(N)=O)c1C (stereo not given)	-7.1	-31.2	-2.9	0.2	-2.2	.
CCNC(=O)N(C)[C@H]1C[C@H]2c3[nH]c4c(-c5ccccc5)cccc4c3CCN2C(=O)[C@H]1[C@H](C)O	10.9	.	3.6	1.4	.	.
Cc1sc2ncnc(N3CCC(C(=O)N(CC(C)C)c4nc5ccccc5s4)CC3)c2c1C	2.2	-14.6	3.6	-0.8	0.8	.
COc1ccc(C2=NN(C(=O)CSc3ncccn3)C(c3cccc(OC)c3OC)C2)cc1 (stereo not given)	38.9*	-0.1	-2.0	-4.0	0.1	33.0*	RORg counter=>40
C#CCOCCOCCOCCNc1nc(N2CCN(C(=O)[C@H](CCCN=C(N)N)n3cc(C(N)[C@@H](C)CC)nn3)CC2)nc(N2CCN(C(=O)[C@H](CCC(=O)O)n3cc([C@@H](N)CO)nn3)CC2)n1 (stereo not given in full)	-5.9	-5.7	2.6	-0.4	.	.
S=C1NCN(CC2CC2)CN1	2.2	.	0.3	1.0	.	.
CC(C)[C@H](N)C(=O)O	-7.1	.	.	.	.	.
COc1ccc(-c2nc3ccccc3nc2-c2ccccc2)cc1	-0.8	2.7	0.8	-1.9	1.1	.
COc1ccc(NC(=O)CN(C)C(=O)c2ccc(-c3ccccc3Cl)o2)cc1	2.4	-47.8	3.6	-1.8	0.6	.
CCOC(=O)C1=CCN(S(=O)(=O)c2ccc(Br)cc2)C1c1ccc(F)cc1 (stereo not given)	-0.5	.	1.6	-1.8	.	.
CCOc1ccc(C(=O)/C=C/Nc2ccc(S(=O)(=O)Nc3cc(C)nc(C)n3)cc2)cc1	19.8*	.	18.0	-0.7	3.6	0.7
CC1(C)Cc2c(sc3c2c(N)nc(=S)n3Cc2ccc(Br)cc2)CO1	135.4*	0.6	2.7	-2.0	1.1	94.9*	RORg counter=>40
CCc1nc(SCC(=O)Nc2ccccc2OC)c2c(C)c(C)sc2n1	1.0	13.5	1.6	0.6	0.8	.
NC(=O)c1ncn([C@@H]2O[C@H](C(=O)N[C@H](Cc3ccccc3)C(=O)N3CCN(c4ccc(Cl)cn4)CC3)[C@@H](O)[C@H]2O)n1	-4.6	.	0.7	-1.1	.	.
COc1ccc(Cc2c(C3CCCCC3)nc3ccc(C)cn23)c(C)c1	7.9	.	4.8	-0.1	.	.
CCOC(=O)/C(=C\C=C1/Sc2cc(OCC)c(OCC)cc2N1CC)C(C)=O	111.8*	10.8	-77.5	-13.5	-4.9	42.4*	RORg counter=>40
COC(=O)c1ccc2nc(-c3ccc(Cl)cc3)c(Cc3ccccc3)n2c1	-5.7	.	6.3	-0.9	.	.
S=c1nc(C2CCCCC2)[nH]c2ccccc12	16.4*	19.6	2.2	8.2	18.1	12.7
Fc1ccc(-c2nc3c(Cl)cc(C(F)(F)F)cn3c2Cc2ccsc2)cc1	6.0	-11.5	27.5	-0.3	.	.
